Results taken from ChEMBL document CHEMBL1144285, “Pyrrolidinohydroquinazolines--a novel class of CCR3 modulators” (Bioorg Med Chem Lett, 2005).

target: T1, C-C chemokine receptor type 3 (Homo sapiens, UniProt P51677); test: Binding affinity measured for human C-C chemokine receptor type 3 expressed on human K562 cell membrane; type: cell membranes
T1 sequence (P51677 whole entry): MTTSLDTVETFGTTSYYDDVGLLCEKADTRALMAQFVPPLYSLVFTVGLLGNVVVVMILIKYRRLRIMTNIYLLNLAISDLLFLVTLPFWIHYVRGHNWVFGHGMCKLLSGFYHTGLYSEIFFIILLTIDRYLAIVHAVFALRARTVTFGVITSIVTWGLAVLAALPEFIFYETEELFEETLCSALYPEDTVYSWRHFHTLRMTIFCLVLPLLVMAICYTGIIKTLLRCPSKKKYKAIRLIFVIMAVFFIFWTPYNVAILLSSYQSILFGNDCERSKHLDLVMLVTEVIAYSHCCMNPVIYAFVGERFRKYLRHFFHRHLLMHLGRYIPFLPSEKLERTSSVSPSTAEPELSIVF
Summary of the method: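 Membranes from K562 cells transfected with human CCR3 (disrupted by nitrogen decompression, spun 40,000g, 4 °C, 1 h), 0.5–5 µg protein/well. SPA with WGA-coated PVT beads and 125I-rh eotaxin-1. Compounds added as DMSO dilutions, incubated 2 h. Buffer: 25 mM HEPES, 25 mM MgCl2, 1 mM CaCl2, 0.1% BSA. Unlabelled rh eotaxin defined nonspecific binding. Ki obtained by iterative mass-action fitting.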

In order of rising Ki:
1. N=c1c2ccccc2nc2n1CC/C2=C\c1ccccc1Br  28 nM
2. N=c1c2ccsc2nc2n1CC/C2=C\c1ccccc1Br  28 nM
3. N=c1c2ccccc2nc2n1CC/C2=C\c1ccccc1Cl  35 nM
4. N=c1c2ccccc2nc2n1CC/C2=C\c1ccccc1I  76 nM
5. Brc1ccccc1/C=C1\CCN2Cc3ccccc3N=C12  90 nM
6. Clc1ccccc1/C=C1\CCN2Cc3ccccc3N=C12  110 nM
7. CCC1C/C(=C\c2ccccc2Cl)C2=Nc3ccccc3CN21 (stereo unspecified)  140 nM
8. CCCCC1C/C(=C\c2ccccc2Br)C2=Nc3ccccc3CN21 (stereo unspecified)  250 nM
9. Cc1sc2nc3n(c(=N)c2c1C)CC/C3=C\c1ccccc1Br  260 nM
10. Cc1oc2nc3n(c(=N)c2c1C)CC/C3=C\c1ccccc1Br  270 nM
11. N=c1c2c(C3CC3)csc2nc2n1CC/C2=C\c1ccccc1Br  290 nM
12. C/N=c1/c2ccccc2nc2n1CC/C2=C\c1ccccc1Br  310 nM
13. N=c1c2c3c(sc2nc2n1CC/C2=C\c1ccccc1Br)CCCC3  350 nM
14. CCc1ccccc1/C=C1\CCn2c1nc1ccccc1c2=N  360 nM
15. Clc1ccc(/C=C2\CCN3Cc4ccccc4N=C23)cc1Cl  720 nM
16. N=c1c2cccnc2nc2n1CC/C2=C\c1ccccc1Br  820 nM
17. N=c1c2nc[nH]c2nc2n1CC/C2=C\c1ccccc1Br  830 nM
18. Fc1ccc(/C=C2\CCN3Cc4ccccc4N=C23)c(Cl)c1  930 nM
19. CC(C)(C)c1csc2nc3n(c(=N)c12)CC/C3=C\c1ccccc1Br  1200 nM
20. CN(C)c1ccc(/C=C2\CCN3Cc4ccccc4N=C23)c(Cl)c1  1400 nM
21. Fc1ccccc1/C=C1\CCN2Cc3ccccc3N=C12  1400 nM
22. CCc1ccccc1/C=C1\CCN2Cc3ccccc3N=C12  1400 nM
23. FC(F)(F)c1ccccc1/C=C1\CCN2Cc3ccccc3N=C12  1600 nM
24. Clc1ccc(/C=C2\CCN3Cc4ccccc4N=C23)c(Cl)c1  1700 nM
25. Clc1cccc(Cl)c1/C=C1\CCN2Cc3ccccc3N=C12  1800 nM
26. C(=C1/CCN2Cc3ccccc3N=C12)/c1ccccc1-c1ccccc1  2900 nM
27. FC(F)(F)Oc1ccccc1/C=C1\CCN2Cc3ccccc3N=C12  3200 nM
28. COc1ccc(/C=C2\CCn3c2nc2ccccc2c3=N)cc1  3900 nM
29. CCOc1ccccc1/C=C1\CCN2Cc3ccccc3N=C12  4500 nM
30. N#C/N=c1/c2ccccc2nc2n1CC/C2=C\c1ccccc1Br  6100 nM
31. Fc1ccc(C2C/C(=C\c3ccccc3Br)C3=Nc4ccccc4CN32)cc1 (stereo unspecified)  7900 nM
